In ChEMBL document CHEMBL3124822, “Discovery of a rapidly metabolized, long-acting β(2) adrenergic receptor agonist with a short onset time incorporating a sulfone group suitable for once-daily dosing” (J Med Chem, 2014):

Tests used:
Cytochrome P450 3A4 = Cytochrome P450 3A4 (Homo sapiens, UniProt P08684); experiment: Inhibition of human CYP3A4 expressed in Escherichia coli using 7-benzyloxyquinoline as substrate; format: ADME
Procedure, shortened: (§1)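 Human CYP isoforms expressed in E. coli; IC50 from n = 3. Probe substrates diethoxyfluorescein and 7-benzyloxyquinoline are stated for CYP3A4.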

Hepatocyte [1] = experiment: Drug metabolism in human hepatocytes assessed as metabolite M2 formation at 12.5 uM after 2 hrs by LC-MS/MS analysis; format: ADME, cell-based
Procedure, shortened: (§2)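 Human hepatocytes incubated with substrate at 12.5 μM for 2 h. Products characterized by LC–MS/MS on a C18 column, 5–95% acetonitrile gradient in water with 0.1% formic acid over 8 min. Metabolites numbered by elution order. Abundance is semiquantitative from peak heights (low/medium/high), assuming equal analyte response.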

[2] = molecular target: Beta-3 adrenergic receptor (Homo sapiens, UniProt P13945); experiment: Agonist activity at human beta3 adrenoceptor transfected in CHO cells assessed as cyclic AMP accumulation after 45 mins by fluorescence polarization assay; format: cell-based
L5178Y [3] = experiment: Genotoxicity against mouse L5178Y cells; format: toxicity, cell-based
Procedure, shortened: (§3)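 Acetate and 4-biphenylsulfonate salts screened in Ames and mouse lymphoma L5178Y assays, with and without a rat liver metabolic activation system.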

Cavia porcellus [4] = experiment: Bronchodilatory activity in guinea pig assessed as duration of action of inhibition of histamine-induced bronchoconstriction at 10 times EC90 administered via nebulization 2 mins prior to histamine challenge; format: functional
Procedure, shortened: (§4)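 Conscious guinea pigs, n = 24 per group, given test agonist as a nebulized solution in dimethylacetamide–saline vehicle (2 min nebulization) before histamine (10 mM, nebulized 1.3 min) in a whole-body plethysmograph. PenH recorded for 15 min as index of airway obstruction. Dose expressed as nebulizer concentration; duration taken as time to 50% recovery.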

[5] = Half life in Han Wistar rat at 0.25 mg/kg, iv up to 7 hrs by LC-MS/MS analysis; format: ADME, organism-based; set-up: dose 0.25 mg/kg, route intravenous; conditions: in vivo
Procedure, shortened: (§5)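 Han Wistar rats dosed 0.25 mg/kg intravenously; plasma sampled at various times up to 7 h postdose. Clearance expressed as percentage of liver blood flow.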

[6] = Volume of distribution at steady state in beagle dog at 0.05 mg/kg, iv up to 8 hrs by LC-MS/MS analysis; format: ADME, organism-based, Canis lupus familiaris; set-up: dose 0.05 mg/kg, route intravenous; conditions: in vivo, read-out: Vdss
Procedure, shortened: (§6)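 Beagle dogs dosed 0.05 mg/kg intravenously; plasma collected at various time points up to 8 h postdose.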

[7] = Volume of distribution at steady state in Han Wistar rat at 0.25 mg/kg, iv up to 7 hrs by LC-MS/MS analysis; format: ADME, organism-based; set-up: dose 0.25 mg/kg, route intravenous; conditions: in vivo, read-out: Vdss; procedure, shortened: as §5
Hepatocyte [8] = experiment: Drug metabolism in human hepatocytes assessed as metabolite M7 formation at 12.5 uM after 2 hrs by LC-MS/MS analysis; format: ADME, cell-based; procedure, shortened: as §2
Salmonella typhimurium = experiment: Genotoxicity in Salmonella typhimurium by Ames assay in presence of rat liver metabolic activation system; format: toxicity, organism-based; conditions: salmonella enterica subsp. enterica serovar typhimurium; procedure, shortened: as §3
[9] = Oral absorption in Han Wistar rat at 2 mg/kg up to 7 hrs by LC-MS/MS analysis; format: ADME, organism-based; set-up: dose 2 mg/kg; conditions: in vivo, read-out: Fa
Procedure, shortened: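 Rat oral absorption from hepatic portal vein plasma, corrected for systemic circulation levels, after β-glucuronidase treatment of samples (deconjugated HPV model). Expressed as h·ng/mL.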

Cytochrome P450 2D6 = Cytochrome P450 2D6 (Homo sapiens, UniProt P10635); experiment: Inhibition of human CYP2D6 expressed in Escherichia coli; format: ADME; procedure, shortened: as §1
[10] = Oral bioavailability in beagle dog at 0.25 mg/kg up to 8 hrs by LC-MS/MS analysis; format: ADME, organism-based, Canis lupus familiaris; conditions: in vivo
Procedure, shortened: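 Beagle dogs dosed 0.25 mg/kg orally, with 0.05 mg/kg iv reference arm; plasma collected at various time points up to 8 h postdose.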

Hepatocyte [11] = experiment: Drug metabolism in human hepatocytes assessed as metabolite M13 formation at 12.5 uM after 2 hrs by LC-MS/MS analysis; format: ADME, cell-based; procedure, shortened: as §2
[12] = molecular target: 5-hydroxytryptamine receptor 1B (Homo sapiens, UniProt P28222); experiment: Binding affinity to human 5HT1B receptor
[13] = Plasma protein binding in rat; format: ADME, cell-free; conditions: read-out: PPB (converted)
Hepatocyte [14] = experiment: Drug metabolism in human hepatocytes assessed as metabolite M11 formation at 12.5 uM after 2 hrs by LC-MS/MS analysis; format: ADME, cell-based; procedure, shortened: as §2
[15] = Drug metabolism in human hepatocytes at 1 uM after 2 hrs by LC-MS/MS analysis; format: ADME, cell-based, Hepatocyte; conditions: read-out: Drug metabolism
Procedure, shortened: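 Human hepatocytes incubated with substrate at 1 μM for 2 h; percentage turnover of parent determined.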

[16] = molecular target: Beta-2 adrenergic receptor (Homo sapiens, UniProt P07550); experiment: Agonist activity at human beta2 adrenoceptor transfected in CHO cells assessed as cyclic AMP accumulation after 45 mins by fluorescence polarization assay; format: functional, cell-based
Cavia porcellus [17] = experiment: Bronchodilatory activity in guinea pig assessed as duration of action of inhibition of histamine-induced bronchoconstriction at EC90 administered via nebulization 2 mins prior to histamine challenge; format: functional; procedure, shortened: as §4
Cavia porcellus [18] = experiment: Bronchodilatory activity in guinea pig assessed as inhibition of histamine-induced bronchoconstriction administered via nebulization 2 mins prior to histamine challenge; format: functional; procedure, shortened: as §4
L5178Y [19] = experiment: Genotoxicity against mouse L5178Y cells in presence of rat liver metabolic activation system; format: toxicity, cell-based; procedure, shortened: as §3
[20] = Plasma clearance in beagle dog at 0.05 mg/kg, iv up to 8 hrs by LC-MS/MS analysis; format: ADME, organism-based, Canis lupus familiaris; set-up: dose 0.05 mg/kg, route intravenous; procedure, shortened: as §6
Hepatocyte [21] = experiment: Drug metabolism in human hepatocytes assessed as metabolite M15 formation at 12.5 uM after 2 hrs by LC-MS/MS analysis; format: ADME, cell-based; procedure, shortened: as §2
[22] = Half life in beagle dog at 0.05 mg/kg, iv up to 8 hrs by LC-MS/MS analysis; format: ADME, organism-based, Canis lupus familiaris; set-up: dose 0.05 mg/kg, route intravenous; conditions: in vivo; procedure, shortened: as §6
Cytochrome P450 2C19 = Cytochrome P450 2C19 (Homo sapiens, UniProt P33261); experiment: Inhibition of human CYP2C19 expressed in Escherichia coli; format: ADME; procedure, shortened: as §1
Cytochrome P450 1A2 = molecular target: T1, Cytochrome P450 1A2 (Homo sapiens, UniProt P05177); experiment: Inhibition of human CYP1A2 expressed in Escherichia coli; format: ADME; procedure, shortened: as §1
T1 sequence (P05177 whole entry): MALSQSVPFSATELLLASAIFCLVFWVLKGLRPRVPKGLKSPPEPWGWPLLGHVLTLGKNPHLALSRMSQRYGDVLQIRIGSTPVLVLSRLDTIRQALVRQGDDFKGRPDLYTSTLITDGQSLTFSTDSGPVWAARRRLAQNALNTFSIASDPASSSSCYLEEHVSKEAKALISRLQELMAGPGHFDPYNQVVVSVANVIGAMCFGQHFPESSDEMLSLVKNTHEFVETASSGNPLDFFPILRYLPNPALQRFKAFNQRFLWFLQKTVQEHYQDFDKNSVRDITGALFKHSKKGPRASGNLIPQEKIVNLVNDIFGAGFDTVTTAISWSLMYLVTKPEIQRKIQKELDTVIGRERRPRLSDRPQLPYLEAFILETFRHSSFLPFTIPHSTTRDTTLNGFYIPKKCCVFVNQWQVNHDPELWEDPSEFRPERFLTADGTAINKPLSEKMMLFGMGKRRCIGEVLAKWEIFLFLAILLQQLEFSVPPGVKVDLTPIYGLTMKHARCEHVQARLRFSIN

Hepatocyte [23] = experiment: Drug metabolism in human hepatocytes assessed as metabolite M12 formation at 12.5 uM after 2 hrs by LC-MS/MS analysis; format: ADME, cell-based; procedure, shortened: as §2
Rattus norvegicus = experiment: Clearance in Han Wistar rat at 0.25 mg/kg, iv up to 7 hrs by LC-MS/MS analysis relative to liver blood flow; format: ADME, organism-based; set-up: dose 0.25 mg/kg, route intravenous; conditions: in vivo; procedure, shortened: as §5

Cytochrome P450 2D6, sequence (P10635 whole entry): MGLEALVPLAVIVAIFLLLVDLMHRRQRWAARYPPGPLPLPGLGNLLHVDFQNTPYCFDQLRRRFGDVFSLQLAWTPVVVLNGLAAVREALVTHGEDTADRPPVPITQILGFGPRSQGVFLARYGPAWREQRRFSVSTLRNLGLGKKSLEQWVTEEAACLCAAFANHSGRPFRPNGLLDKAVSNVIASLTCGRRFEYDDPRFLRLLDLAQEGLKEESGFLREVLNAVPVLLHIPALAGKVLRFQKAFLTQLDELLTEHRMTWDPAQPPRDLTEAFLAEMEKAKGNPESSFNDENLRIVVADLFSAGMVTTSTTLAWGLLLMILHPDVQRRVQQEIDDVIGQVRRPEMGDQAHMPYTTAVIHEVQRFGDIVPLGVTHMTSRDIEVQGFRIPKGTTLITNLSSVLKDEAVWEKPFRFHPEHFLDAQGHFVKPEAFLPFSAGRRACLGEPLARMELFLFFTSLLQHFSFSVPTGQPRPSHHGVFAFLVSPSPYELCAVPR
5-hydroxytryptamine receptor 1B, sequence (P28222 whole entry): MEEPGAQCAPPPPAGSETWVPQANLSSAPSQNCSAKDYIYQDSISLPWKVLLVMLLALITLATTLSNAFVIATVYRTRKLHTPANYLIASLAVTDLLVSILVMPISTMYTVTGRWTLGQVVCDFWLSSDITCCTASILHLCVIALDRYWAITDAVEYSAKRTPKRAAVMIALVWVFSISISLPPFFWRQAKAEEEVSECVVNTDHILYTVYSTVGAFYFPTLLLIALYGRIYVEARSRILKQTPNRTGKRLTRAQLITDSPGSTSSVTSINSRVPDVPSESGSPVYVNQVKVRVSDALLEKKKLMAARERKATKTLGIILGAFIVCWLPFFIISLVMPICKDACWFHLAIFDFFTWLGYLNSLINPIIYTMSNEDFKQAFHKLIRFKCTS
Cytochrome P450 2C19, sequence (P33261 whole entry): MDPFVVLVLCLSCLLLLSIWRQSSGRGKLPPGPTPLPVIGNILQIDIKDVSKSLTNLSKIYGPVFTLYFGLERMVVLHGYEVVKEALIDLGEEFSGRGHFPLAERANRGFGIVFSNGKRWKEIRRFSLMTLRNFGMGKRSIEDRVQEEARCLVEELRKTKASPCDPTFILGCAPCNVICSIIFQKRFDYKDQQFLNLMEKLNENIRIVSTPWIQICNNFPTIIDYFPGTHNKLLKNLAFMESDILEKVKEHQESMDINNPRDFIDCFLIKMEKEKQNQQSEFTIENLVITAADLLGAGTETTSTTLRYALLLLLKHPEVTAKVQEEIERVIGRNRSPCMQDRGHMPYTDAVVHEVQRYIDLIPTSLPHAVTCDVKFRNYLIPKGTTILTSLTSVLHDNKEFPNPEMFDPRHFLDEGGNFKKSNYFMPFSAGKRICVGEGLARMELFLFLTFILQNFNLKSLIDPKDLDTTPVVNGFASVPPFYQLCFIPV
Cytochrome P450 3A4, sequence (P08684 whole entry, canonical isoform): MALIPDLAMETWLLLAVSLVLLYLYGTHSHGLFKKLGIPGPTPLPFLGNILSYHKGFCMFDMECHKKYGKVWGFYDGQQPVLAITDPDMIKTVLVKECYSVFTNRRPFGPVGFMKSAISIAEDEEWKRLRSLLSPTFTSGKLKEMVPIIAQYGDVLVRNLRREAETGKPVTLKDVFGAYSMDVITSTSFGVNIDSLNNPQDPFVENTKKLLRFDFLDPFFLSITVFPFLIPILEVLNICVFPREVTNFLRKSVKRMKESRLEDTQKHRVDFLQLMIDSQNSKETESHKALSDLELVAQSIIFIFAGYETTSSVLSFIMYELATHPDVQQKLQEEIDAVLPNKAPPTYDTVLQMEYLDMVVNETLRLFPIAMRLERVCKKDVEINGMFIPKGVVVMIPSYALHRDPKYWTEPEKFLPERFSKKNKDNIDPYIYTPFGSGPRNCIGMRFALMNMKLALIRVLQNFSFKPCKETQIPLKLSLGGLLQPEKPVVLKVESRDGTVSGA
Beta-3 adrenergic receptor, sequence (P13945 whole entry): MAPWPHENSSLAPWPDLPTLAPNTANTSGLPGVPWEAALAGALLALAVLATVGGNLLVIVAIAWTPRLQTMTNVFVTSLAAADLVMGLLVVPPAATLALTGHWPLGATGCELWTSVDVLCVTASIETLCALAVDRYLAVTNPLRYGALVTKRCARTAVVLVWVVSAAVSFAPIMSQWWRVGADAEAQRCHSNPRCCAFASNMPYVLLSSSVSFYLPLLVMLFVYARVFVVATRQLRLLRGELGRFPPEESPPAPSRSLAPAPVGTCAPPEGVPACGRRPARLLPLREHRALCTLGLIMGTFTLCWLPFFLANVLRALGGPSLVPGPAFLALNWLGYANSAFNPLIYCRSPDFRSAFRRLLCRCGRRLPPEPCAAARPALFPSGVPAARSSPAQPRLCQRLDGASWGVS
Beta-2 adrenergic receptor, sequence (P07550 whole entry): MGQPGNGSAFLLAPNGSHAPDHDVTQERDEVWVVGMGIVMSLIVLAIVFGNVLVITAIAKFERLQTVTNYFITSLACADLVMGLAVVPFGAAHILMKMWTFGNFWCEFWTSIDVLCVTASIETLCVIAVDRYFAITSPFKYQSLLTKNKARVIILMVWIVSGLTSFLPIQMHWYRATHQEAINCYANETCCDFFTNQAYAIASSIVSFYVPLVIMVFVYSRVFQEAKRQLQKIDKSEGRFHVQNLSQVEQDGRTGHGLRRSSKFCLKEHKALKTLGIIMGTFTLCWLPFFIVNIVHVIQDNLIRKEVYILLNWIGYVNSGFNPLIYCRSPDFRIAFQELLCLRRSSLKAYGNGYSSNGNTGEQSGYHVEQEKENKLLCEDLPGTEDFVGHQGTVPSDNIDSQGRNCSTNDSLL

IC50 (Cytochrome P450 3A4): 3.8 µM
Drug metabolism (Hepatocyte [1]): Active
EC50 [2]: 0.794 µM
half-life [5]: 30 min
Vd [6]: 0.1 L/kg
Vd [7]: 1.1 L/kg
Drug metabolism (Hepatocyte [8]): Active
AUC at 7 h [9]: 15.9 ng·h/mL
IC50 (Cytochrome P450 2D6): 6.4 µM
bioavailability [10]: 3%
Drug metabolism (Hepatocyte [11]): Active
IC50 [12]: 0.1 µM
fraction unbound [13]: 0.02
Drug metabolism (Hepatocyte [14]): Active
metabolised at 2 h, 1 µM [15]: 90%
EC50 [16]: 0.002 µM
EC90 (Cavia porcellus [18]): 10 µM
clearance [20]: 3.7 mL/min/kg
Drug metabolism (Hepatocyte [21]): Active
half-life [22]: 24 min
IC50 (Cytochrome P450 2C19): > 10 µM
IC50 (Cytochrome P450 1A2): > 100 µM
Drug metabolism (Hepatocyte [23]): Active
CL (Rattus norvegicus): 62%
Structure (SMILES): CC(=O)O.O=S(=O)(c1cccc(CCCCOCCCCCCNC[C@H](O)c2ccc(O)c(CO)c2)c1)C1CCCC1
Activity (L5178Y [3]): Non-toxic
Time (Cavia porcellus [4]): >24 h
Activity (Salmonella typhimurium): Non-toxic
Time (Cavia porcellus [17]): 20 h
Activity (L5178Y [19]): Non-toxic
